Assay results of several laboratories.
Compare with care: the assays were run in different laboratories. pEC50, pIC50: −log10 of the molar value.
Organism: Severe acute respiratory syndrome coronavirus 2

Structure (SMILES) | assay | system | conditions | endpoint | result
O=C(O[C@@H]1Cc2c(O)cc(O)cc2O[C@@H]1c1cc(O)c(O)c(O)c1)c1cc(O)c(O)c(O)c1 | cytopathic effect | Vero C1008 | 1.562 µM | inhibition | 0%
CC1=NN(c2ccccc2)C(=O)C1 | viral replication, inhibitor | Huh-7 |  | pIC50 | < 5.70
Cn1c(C(=O)Nc2ccc3c(c2)OCCO3)cc2c(=O)n3ccccc3nc21 | viral replication | Vero | 0.1 µM | inhibition | 37.7%
N#Cc1ccc2[nH]cc(CCCCN3CCN(c4ccc5oc(C(=N)Cl)cc5c4)CC3)c2c1 | viral replication, inhibitor | Huh-7 |  | pIC50 | < 5.70
CC(CN1c2ccccc2Sc2ccccc21)N(C)C (centres unmarked) | viral replication | Vero C1008 |  | pIC50 | 5.50
CN[C@@H](C)C(=O)N[C@H](C(=O)N1CCC[C@H]1C(=O)Nc1sc(-c2ncco2)nc1-c1ccccc1)C1CCCCC1 | viral replication, inhibitor | Vero C1008 | 1 µM | inhibition | 42.2%
Cn1cnc(Cn2c(=O)[nH]/c(=N\c3cc4cn(C)nc4cc3Cl)n(Cc3cc(F)c(F)cc3F)c2=O)n1 | viral replication, inhibitor, qPCR |  | 48 h | pEC50 | 7.64
N#C[C@@]1(c2ccc3c(N)ncnn23)O[C@H](CO)[C@@H](O)[C@H]1O | viral replication, inhibitor, qPCR | Vero C1008 |  | pEC50 | 6.42
CCC(CC)COC(=O)[C@H](C)N[P@](=O)(OC[C@H]1O[C@@](C#N)(c2ccc3c(N)ncnn23)[C@H](O)[C@@H]1O)Oc1ccccc1 | viral replication | Vero | 1 µM | inhibition | 95.2%
OC(CNCC(O)C1CCc2cc(F)ccc2O1)C1CCc2cc(F)ccc2O1 (centres unmarked) | viral replication, inhibitor | Huh-7 |  | pIC50 | < 5.70
COC(=O)Nc1nc2cc(C3(O)c4ccccc4C(=O)N3c3cc(Cl)ccc3C)ccc2[nH]1 (centres unmarked) | viral replication, inhibitor | Vero C1008 | 1 µM | inhibition | 40.3%
CCCCCCCCCCCCCCCCOCCCOP(=O)(O)OC[C@H]1O[C@@](C#N)(c2ccc3c(N)ncnn23)[C@H](O)[C@@H]1O | viral replication, inhibitor, qPCR | Vero C1008 | 48 h | EC90 | 0.73 µM
C=C1[C@H](CO)[C@@H](O)C[C@@H]1n1cnc2c(=O)[nH]c(N)nc21 | viral replication, inhibitor | Huh-7 |  | pIC50 | 7.38
CC(C)=CCc1c(O)ccc(C(=O)/C=C/c2ccc(O)cc2)c1O | cytopathic effect | Vero C1008 | 6.25 µM | inhibition | 0%
CN(CCCN1c2ccccc2CCc2ccccc21)CC(=O)c1ccc(Cl)cc1 | viral replication, inhibitor | A549-ACE2 |  | pIC50 | 5.11
Cc1cccn2c(=O)c3cc(C(=O)Nc4ccc(N(C)C)cc4)n(C)c3nc12 | viral replication | Vero | 10 nM | inhibition | 7.3%
O=C(O)c1c(Nc2cccc(F)c2)[nH]c2cc(Cl)ccc2c1=O | viral entry, inhibitor | NCI-H1299 | pseudovirus | pEC50 | 6.16
Fc1ccc(C(OCCN2CCN(CCCc3ccccc3)CC2)c2ccc(F)cc2)cc1 | viral replication, inhibitor | A549-ACE2 |  | pIC50 | 5.22
CC(/C=C/C=C(\C)c1cc(C(C)(C)C)cc(C(C)(C)C)c1)=C\C(=O)O | viral replication, inhibitor | Vero C1008 | 1 µM | inhibition | 61.6%
O=C(NC1CCN(CCCCC2(C(=O)NCC(F)(F)F)c3ccccc3-c3ccccc32)CC1)c1ccccc1-c1ccc(C(F)(F)F)cc1 | viral replication, inhibitor | Huh-7 |  | pIC50 | 6.12
Cc1cc(NC(=O)c2cc3c(=O)n4cccc(C)c4nc3n2C)ccc1Br | viral replication | Vero | 1 µM | inhibition | 74.7%

Structure (SMILES) | assay | system | conditions | endpoint | result
CCC(CC)COC(=O)[C@H](C)N[P@](=O)(OC[C@H]1O[C@@](C#N)(c2ccc3c(N)ncnn23)[C@H](O)[C@@H]1O)Oc1ccccc1 | viral replication, inhibitor, qPCR | Vero C1008 |  | pEC50 | 5.95
CCCCCN(C(=O)NC)c1ccc2nc(CCCC)n(Cc3ccc(NC(=O)c4c(Cl)ccc(Cl)c4C(=O)O)cc3)c2c1 | viral replication, inhibitor | Vero C1008 | 1 µM | inhibition | 44.5%
O=C(/C=C/c1ccc(O)c(O)c1/C=C/c1ccc(O)c(O)c1)O[C@H](Cc1ccc(O)c(O)c1)C(=O)O | cytopathic effect, inhibitor | Vero C1008 | 0.7812 µM | inhibition | 0%
CCC(CC)COC(=O)[C@H](C)N[P@](=O)(OC[C@H]1O[C@@](C#N)(c2ccc3c(N)ncnn23)[C@H](O)[C@@H]1O)Oc1ccccc1 | viral replication, inhibitor | Huh-7 |  | pIC50 | 8.22
CCCCCCCCCCCCCCCCCCOCCOP(=O)(O)OC[C@H]1O[C@@](C#N)(c2ccc3c(N)ncnn23)[C@H](O)[C@@H]1O | viral replication, inhibitor, qPCR | Vero C1008 |  | pEC50 | 6.52
CN(Cc1cc(Br)cc(Br)c1N)C1CCCCC1 | viral replication | Vero C1008 |  | pIC50 | 5.55
CCOC(=O)c1ncc2[nH]c3cccc(OC(C)C)c3c2c1C | viral replication, inhibitor | Vero C1008 | 1 µM | inhibition | 40.6%
CCCCCCCCCCCCCCCCCCOC[C@H](COP(=O)(O)OC[C@H]1O[C@@](C#N)(c2ccc3c(N)ncnn23)[C@H](O)[C@@H]1O)OCc1ccccc1 | viral replication, inhibitor, qPCR | Vero C1008 | 48 h | EC90 | 0.16 µM
OCCOCCN1CCN(C(c2ccccc2)c2ccc(Cl)cc2)CC1 (centres unmarked) | viral replication, inhibitor | A549-ACE2 |  | pIC50 | 5.44
Cc1ccc(NC(=O)c2cc3c(=O)n4cccc(C)c4nc3n2C)cc1Cl | viral replication | Vero | 10 nM | inhibition | 25.8%
CCN(CC)CCCC(C)Nc1ccnc2cc(Cl)ccc12 (centres unmarked) | viral replication, inhibitor | A549-ACE2 |  | pIC50 | 6.04
O=C(Nc1ccccc1F)c1cc2c(=O)n3ccccc3nc2n1Cc1ccccc1 | viral replication | Vero | 10 nM | inhibition | 50.8%
C=C[C@@](C)(/C=C/c1ccc(O)cc1)CCC=C(C)C | cytopathic effect | Vero C1008 | 3.125 µM | inhibition | 0%
Cc1cc2c(cc1C(=O)Oc1ccc(C(=O)O)cc1)C(C)(C)CCC2(C)C | viral replication, inhibitor | Vero C1008 | 1 µM | inhibition | 49.8%
CCc1ccc(NC(=O)c2cc3c(=O)n4ccccc4nc3n2C)cc1 | viral replication | Vero | 1 nM | inhibition | 4.08%
CN(C)CCC=C1c2ccccc2CCc2ccccc21 | viral replication | Vero C1008 |  | pIC50 | 5.55
COc1ccc(C[C@@H]2c3cc(Oc4cc(C[C@@H]5c6cc(O)c(OC)cc6CCN5C)ccc4O)c(OC)cc3CCN2C)cc1 | cytopathic effect, inhibitor | Vero C1008 | 50 µM | inhibition | 66.7%
Cn1c(C(=O)Nc2ccc(Cl)cc2)cc2c(=O)n3ccccc3nc21 | viral replication | Vero | 1 nM | inhibition | 5.41%
CCCN(CCC)CCc1ccc(OC)c(OCCc2ccccc2)c1 | viral replication, inhibitor | A549-ACE2 |  | pIC50 | 5.85
CCC(CC)COC(=O)[C@H](C)N[P@](=O)(OC[C@H]1O[C@@](C#N)(c2ccc3c(N)ncnn23)[C@H](O)[C@@H]1O)Oc1ccccc1 | viral replication, inhibitor | Vero C1008 |  | pEC50 | > 4.00
